Results taken from PMC7359933 (Clinical and Translational Science, 2020).
Read-outs that look alike come from different tables or passages of the source. Marks after values point to notes of the source that are not given here.

What was measured:
[1] = system: healthy volunteers; conditions: total daily fostemsavir dose of 20–2,400 mg ref 10; cited from earlier work
[2] = system: heavily treatment‐experienced subjects; conditions: treated for 96 weeks, BRIGHTE, fostemsavir 600 mg b.i.d. ref 23; cited from earlier work
[3] = system: healthy volunteers; assay: Adverse events and discontinuations in thorough QT study part 2; format: in vivo, human
[4] = system: healthy volunteers; parameters: species or system human; conditions: at observed mean TMR Cmax, healthy adults
[5] = TMR after FTR 600 mg b.i.d., N = 16, healthy adults ref 21; cited from earlier work
[6] = system: healthy volunteers; assay: Thorough QT study part 1 sentinel cohort safety; format: in vivo, human; conditions: fostemsavir 2,400 mg b.i.d. for 7 days (n = 6)
[7] = system: HIV‐1; conditions: cited from earlier work
[8] = system: healthy volunteers; assay: Thorough QT/QTc study part 2: Holter ECG, Fridericia-corrected QT interval; format: in vivo, human
In short: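 Healthy subjects, randomized four-period crossover with 10-day washouts, fed: oral fostemsavir 1,200 mg q.d. or 2,400 mg b.i.d. for 7 days, placebo b.i.d., or single moxifloxacin 400 mg on day 7. Triplicate ECGs from 24-h Holter, read centrally. Baseline is the mean of day-1 predose readings; readings 0.5–22.25 h post-dose on day 7. Linear mixed model gives 90% CI; bound 10 msec; assay sensitivity >5 msec at 2–4 h.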

[9] = fostemsavir 1,200 mg q.d., at 6 hours postdose
[10] = fostemsavir 2,400 mg b.i.d., at 5 hours post‐AM dose

COc1cnc(-n2cnc(C)n2)c2c1c(C(=O)C(=O)N1CCN(C(=O)c3ccccc3)CC1)cn2COP(=O)(O)O [fostemsavir]
cardiovascular abnormalities [1]: no clinically relevant cardiovascular abnormalities were observed
subjects discontinued due to QT prolongation (> 450 msec) [2]: Less than 2%
subjects discontinued due to QT prolongation (> 450 msec), number/total [2]: 7/371
AE rate ([3]; fostemsavir 1,200 mg q.d.): 53%
headache ([3]; fostemsavir 1,200 mg q.d.): 16%
AE rate ([3]; fostemsavir 2,400 mg b.i.d.): 56%
headache ([3]; fostemsavir 2,400 mg b.i.d.): 35%
subjects discontinued for AEs ([3]; fostemsavir 2,400 mg b.i.d. (vomiting, elevated aminotransferases, rash, headache/anxiety/dyspnea/pharyngeal edema)): five
ddQTcF upper 90% CI boundary, model‐predicted ([4]; FTR 600 mg b.i.d. + cobicistat 150 mg q.d.): ≤ 5.0 ms
ddQTcF upper 90% CI boundary, model‐predicted ([4]; FTR 600 mg b.i.d. + cobicistat 150 mg q.d., listed as FTR): 5.0 ^a msec
ddQTcF upper 90% CI boundary, model‐predicted ([4]; FTR 600 mg b.i.d.): ≤ 3.2 ms
ddQTcF upper 90% CI boundary, model‐predicted ([4]; FTR 600 mg b.i.d., listed as FTR): 3.2 ^a msec
Mean Cmax [5]: 2,096 ^b ng/mL
safety data [6]: all AEs (primarily dizziness and headache) were mild and there were no relevant cardiac signals
activity with regard to HIV‐1 tropism [7]: active regardless of HIV‐1 tropism
in vitro cross‐resistance to other antiretroviral drug classes [7]: no in vitro cross‐resistance
Mean change from baseline, msec ddQTcF ([8]; FTR 1,200 mg q.d. (A), day 7, 0.5 hour): –7.44 msec
Mean change from baseline, msec ddQTcF ([8]; FTR 1,200 mg q.d. (A), day 7, 1 hour): –7.25 msec
Mean change from baseline, msec ddQTcF ([8]; FTR 1,200 mg q.d. (A), day 7, 2 hour): –6.78 msec
Mean change from baseline, msec ddQTcF ([8]; FTR 1,200 mg q.d. (A), day 7, 3 hour): –7.54 msec
Mean change from baseline, msec ddQTcF ([8]; FTR 1,200 mg q.d. (A), day 7, 4 hour): –3.37 msec
Mean change from baseline, msec ddQTcF ([8]; FTR 1,200 mg q.d. (A), day 7, 5 hour): –0.49 msec
Mean change from baseline, msec ddQTcF ([8]; FTR 1,200 mg q.d. (A), day 7, 6 hour): –4.52 msec
Mean change from baseline, msec ddQTcF ([8]; FTR 1,200 mg q.d. (A), day 7, 8 hour): –6.87 msec
Mean change from baseline, msec ddQTcF ([8]; FTR 1,200 mg q.d. (A), day 7, 10 hour): 0.76 ms
Mean change from baseline, msec ddQTcF ([8]; FTR 1,200 mg q.d. (A), day 7, 11.5 hour): –5.31 msec
Mean change from baseline, msec ddQTcF ([8]; FTR 1,200 mg q.d. (A), day 7, 14 hour): –7.05 msec
Mean change from baseline, msec ddQTcF ([8]; FTR 1,200 mg q.d. (A), day 7, 15 hour): –3.84 msec
Mean change from baseline, msec ddQTcF ([8]; FTR 1,200 mg q.d. (A), day 7, 16 hour): –1.48 msec
Mean change from baseline, msec ddQTcF ([8]; FTR 1,200 mg q.d. (A), day 7, 22.25 hour): –3.18 msec
Mean difference vs. placebo (90% CI), msec ddQTcF ([8]; FTR 1,200 mg q.d. (A–D), day 7, 0.5 hour): 0.10 (–1.98, 2.18) msec
Mean difference vs. placebo (90% CI), msec ddQTcF ([8]; FTR 1,200 mg q.d. (A–D), day 7, 1 hour): 0.51 (–1.57, 2.58) msec
Mean difference vs. placebo (90% CI), msec ddQTcF ([8]; FTR 1,200 mg q.d. (A–D), day 7, 2 hour): 3.84 (1.75, 5.93) msec
Mean difference vs. placebo (90% CI), msec ddQTcF ([8]; FTR 1,200 mg q.d. (A–D), day 7, 3 hour): 2.49 (0.40, 4.57) msec
Mean difference vs. placebo (90% CI), msec ddQTcF ([8]; FTR 1,200 mg q.d. (A–D), day 7, 4 hour): 3.66 (1.58, 5.75) msec
Mean difference vs. placebo (90% CI), msec ddQTcF ([8]; FTR 1,200 mg q.d. (A–D), day 7, 5 hour): 4.18 (2.11, 6.26) msec
Mean difference vs. placebo (90% CI), msec ddQTcF ([8]; FTR 1,200 mg q.d. (A–D), day 7, 6 hour): 4.27 (2.19, 6.34) msec
Mean difference vs. placebo (90% CI), msec ddQTcF ([8]; FTR 1,200 mg q.d. (A–D), day 7, 10 hour): 3.94 (1.86, 6.01) msec
Mean difference vs. placebo (90% CI), msec ddQTcF ([8]; FTR 1,200 mg q.d. (A–D), day 7, 11.5 hour): 1.61 (–0.48, 3.69) msec
Mean difference vs. placebo (90% CI), msec ddQTcF ([8]; FTR 1,200 mg q.d. (A–D), day 7, 14 hour): –0.10 (–2.18, 1.972) msec
Mean difference vs. placebo (90% CI), msec ddQTcF ([8]; FTR 1,200 mg q.d. (A–D), day 7, 15 hour): 0.30 (–1.78, 2.38) msec
Mean difference vs. placebo (90% CI), msec ddQTcF ([8]; FTR 1,200 mg q.d. (A–D), day 7, 16 hour): 0.04 (–2.04, 2.12) msec
Mean difference vs. placebo (90% CI), msec ddQTcF ([8]; FTR 1,200 mg q.d. (A–D), day 7, 22.25 hour): 0.29 (–1.79, 2.36) msec
Mean change from baseline, msec ddQTcF ([8]; FTR 2,400 mg b.i.d. (B), day 7, 0.5 hour): –6.04 msec
Mean change from baseline, msec ddQTcF ([8]; FTR 2,400 mg b.i.d. (B), day 7, 1 hour): –6.15 msec
Mean change from baseline, msec ddQTcF ([8]; FTR 2,400 mg b.i.d. (B), day 7, 2 hour): –6.90 msec
Mean change from baseline, msec ddQTcF ([8]; FTR 2,400 mg b.i.d. (B), day 7, 3 hour): –3.67 msec
Mean change from baseline, msec ddQTcF ([8]; FTR 2,400 mg b.i.d. (B), day 7, 4 hour): 1.64 ms
Mean change from baseline, msec ddQTcF ([8]; FTR 2,400 mg b.i.d. (B), day 7, 5 hour): 6.50 ms
Mean change from baseline, msec ddQTcF ([8]; FTR 2,400 mg b.i.d. (B), day 7, 6 hour): 0.18 ms
Mean change from baseline, msec ddQTcF ([8]; FTR 2,400 mg b.i.d. (B), day 7, 8 hour): –3.46 msec
Mean change from baseline, msec ddQTcF ([8]; FTR 2,400 mg b.i.d. (B), day 7, 10 hour): 1.51 ms
Mean change from baseline, msec ddQTcF ([8]; FTR 2,400 mg b.i.d. (B), day 7, 11.5 hour): –3.88 msec
Mean change from baseline, msec ddQTcF ([8]; FTR 2,400 mg b.i.d. (B), day 7, 14 hour): –1.65 msec
Mean change from baseline, msec ddQTcF ([8]; FTR 2,400 mg b.i.d. (B), day 7, 15 hour): 4.45 ms
Mean change from baseline, msec ddQTcF ([8]; FTR 2,400 mg b.i.d. (B), day 7, 16 hour): 8.59 ms
Mean change from baseline, msec ddQTcF ([8]; FTR 2,400 mg b.i.d. (B), day 7, 22.25 hour): 0.16 ms
Mean difference vs. placebo (90% CI), msec ddQTcF ([8]; FTR 2,400 mg b.i.d. (B–D), day 7, 0.5 hour): 1.50 (–0.63, 3.62) msec
Mean difference vs. placebo (90% CI), msec ddQTcF ([8]; FTR 2,400 mg b.i.d. (B–D), day 7, 1 hour): 1.61 (–0.51, 3.73) msec
Mean difference vs. placebo (90% CI), msec ddQTcF ([8]; FTR 2,400 mg b.i.d. (B–D), day 7, 2 hour): 3.72 (1.60, 5.84) msec
Mean difference vs. placebo (90% CI), msec ddQTcF ([8]; FTR 2,400 mg b.i.d. (B–D), day 7, 3 hour): 6.36 (4.23, 8.48) msec
Mean difference vs. placebo (90% CI), msec ddQTcF ([8]; FTR 2,400 mg b.i.d. (B–D), day 7, 4 hour): 8.67 (6.55, 10.79) msec
Mean difference vs. placebo (90% CI), msec ddQTcF ([8]; FTR 2,400 mg b.i.d. (B–D), day 7, 5 hour): 11.18 (9.05, 13.30) msec
Mean difference vs. placebo (90% CI), msec ddQTcF ([8]; FTR 2,400 mg b.i.d. (B–D), day 7, 6 hour): 8.96 (6.84, 11.10) msec
Mean difference vs. placebo (90% CI), msec ddQTcF ([8]; FTR 2,400 mg b.i.d. (B–D), day 7, 8 hour): 5.33 (3.21, 7.46) msec
Mean difference vs. placebo (90% CI), msec ddQTcF ([8]; FTR 2,400 mg b.i.d. (B–D), day 7, 10 hour): 4.69 (2.57, 6.81) msec
Mean difference vs. placebo (90% CI), msec ddQTcF ([8]; FTR 2,400 mg b.i.d. (B–D), day 7, 11.5 hour): 3.04 (0.92, 5.17) msec
Mean difference vs. placebo (90% CI), msec ddQTcF ([8]; FTR 2,400 mg b.i.d. (B–D), day 7, 14 hour): 5.30 (3.18, 7.43) msec
Mean difference vs. placebo (90% CI), msec ddQTcF ([8]; FTR 2,400 mg b.i.d. (B–D), day 7, 15 hour): 8.60 (6.47, 10.73) msec
Mean difference vs. placebo (90% CI), msec ddQTcF ([8]; FTR 2,400 mg b.i.d. (B–D), day 7, 16 hour): 10.10 (7.98, 12.23) msec
Mean difference vs. placebo (90% CI), msec ddQTcF ([8]; FTR 2,400 mg b.i.d. (B–D), day 7, 22.25 hour): 3.63 (1.51, 5.75) msec
change from placebo in baseline‐adjusted Fridericia‐corrected QTc (ddQTcF) ([8]; Fostemsavir 1,200 mg b.i.d.): did not result in a clinically meaningful change
effect on heart rate, QRS or PR intervals, or waveform morphology ([8]; fostemsavir 1,200 mg q.d. and 2,400 mg b.i.d.): did not have a clinically meaningful effect
upper bound of the 90% CI around ddQTcF ([8]; fostemsavir 1,200 mg q.d., all time points): below 10 msec
ddQTcF upper bound of two‐sided 90% CI at maximum [8, 9]: 6.3 ms
maximum time‐matched ddQTcF [8, 9]: 4.3 ms
subjects with maximum QTcF between 450 and 480 msec ([8]; fostemsavir 2,400 mg b.i.d.): Three
subjects with maximum change in QTcF between 30 and 60 msec ([8]; fostemsavir 2,400 mg b.i.d.): Four
ddQTcF upper bound of two‐sided 90% CI at maximum [8, 10]: 13.3 ms
maximum time‐matched ddQTcF [8, 10]: 11.2 ms
ddQTcF upper bound of two‐sided 90% CI at maximum ([8]; fostemsavir 2,400 mg b.i.d., at 5 hours post‐AM dose, listed as FTR): 13.3 (at 5 hour) msec
